From ChEMBL document CHEMBL1132408, “Novel lipoamino acid- and liposaccharide-based system for peptide delivery: application for oral administration of tumor-selective somatostatin analogues” (J Med Chem, 1999)

Columns and labels:
Type in all cases: functional, Homo sapiens
[1] = system: A-431; assay: (§1) The compound was tested in vitro for antiproliferative activity against A431 tumor cell lines; parameters: concentration or dose not given beside the values
Procedure, shortened: (§2)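 Human tumor cell lines were exposed to the conjugates for 24 h at 50 µg/mL. Surviving cells converted the tetrazolium salt MTT to formazan, and OD was read at 570 nm. Values are percent inhibition relative to untreated cells (0%), given as the mean ± SD of at least three parallels. The methods also list 20, 50 and 100 µg/mL and 24 or 48 h exposures.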

[2] = system: HT-29; assay: The compound was tested in vitro for antiproliferative activity against HT-29 tumor cell lines; parameters: concentration or dose not given beside the values; procedure, shortened: as §2
[3] = system: A2058; assay: The compound was tested in vitro for antiproliferative activity against A2058 tumor cell lines; parameters: concentration or dose not given beside the values; procedure, shortened: as §2
[4] = system: Faza 967 cell clone 2/T1; assay: The compound was tested in vitro for antiproliferative activity against Faza 967 clone2/T1 tumor cell lines; parameters: concentration or dose not given beside the values
[5] = system: Faza 967 clone 2; assay: The compound was tested in vitro for antiproliferative activity against Faza 967 clone2 tumor cell lines; parameters: concentration or dose not given beside the values
[6] = system: SW-620; assay: The compound was tested in vitro for antiproliferative activity against […] tumor cell lines; procedure, shortened: as §2
[7] = system: PC-3; assay: The compound was tested in vitro for antiproliferative activity against PC3 tumor cell lines; procedure, shortened: as §2
[8] = system: A-431; assay: as §1; procedure, shortened: as §2

Compound	Inhibition [1]	Inhibition [2]	Inhibition [3]	Inhibition [4]	Inhibition [5]	Inhibition [6]	Inhibition [7]	Inhibition [8]
CCCCCCCCC(NC(=O)[C@@H](NC(=O)[C@H](CSCNC(C)=O)NC(=O)[C@H](CCCCN)NC(=O)[C@@H](Cc1c[nH]c2ccccc12)NC(=O)[C@@H](NC(=O)[C@H](CSCNC(C)=O)NC(=O)[C@H](N)Cc1ccccc1)c1ccc(O)cc1)[C@@H](C)O)C(=O)NCC(=O)O (some centres not stated)	76%	93%	97%	90%	92%	–	–	–
CCCCCCCCC(N)C(=O)N[C@H](Cc1ccccc1)C(=O)N[C@H]1CSSC[C@@H](C(=O)N[C@H](C(N)=O)[C@@H](C)O)NC(=O)[C@H](CCCCN)NC(=O)[C@@H](Cc2c[nH]c3ccccc23)NC(=O)[C@H](c2ccc(O)cc2)NC1=O (some centres not stated)	–	–	–	–	–	95%	42%	–
CCCCCCCCCCCCCCCCC(N)C(=O)N[C@H](Cc1ccccc1)C(=O)N[C@@H](CSCNC(C)=O)C(=O)N[C@H](C(=O)N[C@H](Cc1c[nH]c2ccccc12)C(=O)N[C@@H](CCCCN)C(=O)N[C@@H](CSCNC(C)=O)C(=O)N[C@H](C(N)=O)[C@@H](C)O)c1ccc(O)cc1 (some centres not stated)	83%	20%	60%	88%	93%	–	–	–
CCCCCCCCCCC(N)C(=O)N[C@H](Cc1ccccc1)C(=O)N[C@H]1CSSC[C@@H](C(=O)N[C@H](C(N)=O)[C@@H](C)O)NC(=O)[C@H](CCCCN)NC(=O)[C@@H](Cc2c[nH]c3ccccc23)NC(=O)[C@H](c2ccc(O)cc2)NC1=O (some centres not stated)	–	–	–	–	–	65%	5%	–
CCCCCCCCCCC(N)C(=O)NCC(=O)NCC(=O)N[C@H](Cc1ccccc1)C(=O)N[C@H]1CSSC[C@@H](C(=O)N[C@H](C(N)=O)[C@@H](C)O)NC(=O)[C@H](CCCCN)NC(=O)[C@@H](Cc2c[nH]c3ccccc23)NC(=O)[C@H](c2ccc(O)cc2)NC1=O (some centres not stated)	48%	50%	35%	43%	33%	–	–	–
CC(=O)NCSC[C@H](NC(=O)[C@H](N)Cc1ccccc1)C(=O)N[C@H](C(=O)N[C@H](Cc1c[nH]c2ccccc12)C(=O)N[C@@H](CCCCN)C(=O)N[C@@H](CSCNC(C)=O)C(=O)N[C@H](C(N)=O)[C@@H](C)O)c1ccc(O)cc1	34%	80%	30%	0%	10%	–	–	–
CCCCCCCCCCCCC(NC(=O)CCC(=O)NC1OC(O)C(O)C(O)C1O)C(=O)N[C@H](Cc1ccccc1)C(=O)N[C@H]1CSSC[C@@H](C(=O)N[C@H](C(N)=O)[C@@H](C)O)NC(=O)[C@H](CCCCN)NC(=O)[C@@H](Cc2c[nH]c3ccccc23)NC(=O)[C@H](c2ccc(O)cc2)NC1=O (some centres not stated)	–	30%	100%	–	–	–	55%	–
CCCCCCCCCCCCC(N[C@H](Cc1ccccc1)C(=O)N[C@@H](CSCNC(C)=O)C(=O)N[C@H](C(=O)N[C@H](Cc1c[nH]c2ccccc12)C(=O)N[C@@H](CCCCN)C(=O)N[C@@H](CSCNC(C)=O)C(=O)N[C@H](C(N)=O)[C@@H](C)O)c1ccc(O)cc1)C(=O)NC1OC(O)C(O)C(O)C1O (some centres not stated)	32%	39%	62%	50%	61%	–	–	–
CCCCCCCCC(N)C(=O)NC(CCCCCCCC)C(=O)N[C@H](Cc1ccccc1)C(=O)N[C@@H](CSCNC(C)=O)C(=O)N[C@H](C(=O)N[C@H](Cc1c[nH]c2ccccc12)C(=O)N[C@@H](CCCCN)C(=O)N[C@@H](CSCNC(C)=O)C(=O)N[C@H](C(N)=O)[C@@H](C)O)c1ccc(O)cc1 (some centres not stated)	–	60%	68%	95%	96%	–	–	–
CCCCCCCCCCCCCCCCCCC(N)C(=O)N[C@H](Cc1ccccc1)C(=O)N[C@@H](CSCNC(C)=O)C(=O)N[C@H](C(=O)N[C@H](Cc1c[nH]c2ccccc12)C(=O)N[C@@H](CCCCN)C(=O)N[C@@H](CSCNC(C)=O)C(=O)N[C@H](C(N)=O)[C@@H](C)O)c1ccc(O)cc1 (some centres not stated)	–	50%	34%	87%	71%	–	–	–
CCCCCCCCCCCCC(N)C(=O)N[C@H](Cc1ccccc1)C(=O)N[C@@H](CSCNC(C)=O)C(=O)N[C@H](C(=O)N[C@H](Cc1c[nH]c2ccccc12)C(=O)N[C@@H](CCCCN)C(=O)N[C@@H](CSCNC(C)=O)C(=O)N[C@H](C(=O)NC1OC(C(N)=O)C(O)C(O)C1O)[C@@H](C)O)c1ccc(O)cc1 (some centres not stated)	10%	18%	2%	17%	23%	–	–	–
CCCCCCCCCCC(N)C(=O)N[C@H](Cc1ccccc1)C(=O)N[C@@H](CSCNC(C)=O)C(=O)N[C@H](C(=O)N[C@H](Cc1c[nH]c2ccccc12)C(=O)N[C@@H](CCCCN)C(=O)N[C@@H](CSCNC(C)=O)C(=O)N[C@H](C(=O)NC1OC(C(N)=O)C(O)C(O)C1O)[C@@H](C)O)c1ccc(O)cc1 (some centres not stated)	50%	36%	80%	29%	19%	–	–	–
CC(=O)NCSC[C@H](NC(=O)[C@H](N)Cc1ccccc1)C(=O)N[C@H](C(=O)N[C@H](Cc1c[nH]c2ccccc12)C(=O)N[C@@H](CCCCN)C(=O)N[C@@H](CSCNC(C)=O)C(=O)N[C@H](C(=O)NC1OC(C(N)=O)C(O)C(O)C1O)[C@@H](C)O)c1ccc(O)cc1 (some centres not stated)	90%	85%	88%	90%	93%	–	–	–
C[C@@H](O)[C@H](NC(=O)C1CSSCC(NC(=O)[C@H](N)Cc2ccccc2)C(=O)N[C@@H](c2ccc(O)cc2)C(=O)NC(Cc2c[nH]c3ccccc23)C(=O)N[C@@H](CCCCN)C(=O)N1)C(N)=O (single isomer, unassigned)	–	76%	96%	100%	100%	90%	90%	100%
